Experimental findings from ChEMBL document CHEMBL3627689, “Structural design, synthesis and pharmacological evaluation of 4-thiazolidinones against Trypanosoma cruzi” (Bioorg Med Chem, 2015) are described below.

Calls of active or inactive are those of the source. The rule behind the calls is not given here.

For data set [1], the target named is Cruzipain (Trypanosoma cruzi) (UniProt P25779). Nature of the data set: Competitive inhibition of Trypanosoma cruzi Cruzain using Z-FR-AMC as substrate at 100 uM preincubated for 10 mins followed by substrate addition measured every 12 secs for 5 mins by fluorescence assay relative to control.
Data set [2] is described as follows: Selectivity index, ratio of CC50 for mouse J774 cells to IC50 for bloodstream trypomastigote stage of Trypanosoma cruzi Y.
Data set [3] relates to Trypanosoma cruzi. The experiment in a line: Antiparasitic activity against bloodstream trypomastigote stage of Trypanosoma cruzi Y assessed as parasite viability after 24 hrs by Neubauer chamber analysis. The format is functional, organism-based. The gist of the method:
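Y strain bloodstream trypomastigotes were harvested from infected LLC-MK2 cell supernatants. They were exposed to compounds at five concentrations for 24 h at 37 °C, 5% CO₂. Viable parasites were counted in a Neubauer chamber by motility. Inhibition was calculated relative to untreated cultures, and IC50 was derived by non-linear regression.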

The nature of data set [4]: Cytotoxicity against mouse J774 cells assessed as cell viability after 72 hrs by Alamar Blue assay. Format: cell-based. The method, boiled down: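 J774 macrophages were plated at 5 × 10⁴ cells/mL in RPMI + 10% FBS with gentamycin and grown 24 h at 37 °C, 5% CO₂. Compounds in DMSO (final <1%) were added at six concentrations (0.41–100 µM) in triplicate for 72 h. Viability was read by AlamarBlue at 570/600 nm after 6 h. CC50 came from three independent experiments, with gentian violet as positive control.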

Data set [5] relates to Trypanosoma cruzi. Nature of the data set: Antichagasic activity against Trypanosoma cruzi. The format is functional.
The test system of a further data set is Leishmania. Nature of the data set: Antiparasitic activity against Leishmania. Format: functional.
Data set [6] has as its system Trypanosoma cruzi. The experiment in a line: Antiparasitic activity against amastigote stage of Trypanosoma cruzi Y in BALB/c mouse macrophages assessed as decrease in number of infected cells at 50 uM incubated for 6 hrs by Giemsa staining-based optical microscopic analysis. Format: functional, organism-based. The method, boiled down: (§1)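 Thioglycolate-elicited peritoneal macrophages from BALB/c mice, 2 × 10⁵ cells/well on coverslips in RPMI + 10% FBS for 24 h, then infected with Y strain trypomastigotes (10 per macrophage) for 2 h. Free parasites washed off. Compounds added at 50 µM for 6 h, medium replaced, 3 days further culture. Methanol fixation, Giemsa staining, 100 cells counted per slide. Triplicate, two independent experiments.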

Data set [7] deals with Trypanosoma cruzi. Nature of the data set: Potency index, ratio of benznidazole IC50 to compound IC50 for bloodstream trypomastigote stage of Trypanosoma cruzi Y. The format is functional.
The test system of data set [8] is Trypanosoma cruzi. Nature of the data set: Antiparasitic activity against amastigote stage of Trypanosoma cruzi Y in BALB/c mouse macrophages assessed as decrease in number of intracellular amastigotes incubated for 6 hrs by Giemsa staining-based optical microscopic analysis. Format: functional, organism-based. The method, boiled down:
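Peritoneal BALB/c macrophages (thioglycolate-elicited) were infected with Y strain trypomastigotes at 10:1 for 2 h and washed. Compounds at five concentrations (1–50 µM) were applied for 6 h, followed by fresh medium and 3 days of culture. Amastigotes per 100 macrophages were counted after Giemsa staining.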

Data set [9] deals with Trypanosoma cruzi. Nature of the data set: Antiparasitic activity against amastigote stage of Trypanosoma cruzi Y in BALB/c mouse macrophages assessed as decrease in number of intracellular amastigotes at 50 uM incubated for 6 hrs by Giemsa staining-based optical microscopic analysis. The format is functional, organism-based. The method, boiled down: as §1
Data set [10] relates to Trypanosoma cruzi. The experiment in a line: Potency index, ratio of benznidazole IC50 to compound IC50 for amastigote stage of Trypanosoma cruzi Y in BALB/c mouse macrophages. The format is functional.
For data set [11], the system named is Trypanosoma cruzi. Nature of the data set: Antiparasitic activity against bloodstream trypomastigote stage of Trypanosoma cruzi Y infected in BALB/c mouse assessed as reduction of parasitemia at 100 mg/kg, po qd administered for 5 days measured on day 10 post infection relative to vehicle-treated control. Also noted: scale not given: the % may be the effect or the level left. Format: functional. The method, boiled down:
(§2)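 Female BALB/c mice (6 per group, randomized) were infected with 10⁴ Y strain trypomastigotes. They were dosed orally at 100 mg/kg once daily for 5 days starting day 5 post-infection. Parasitemia was counted as trypomastigotes in fresh blood. Reduction = (vehicle mean − treated mean)/vehicle mean × 100%.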

The test system of data set [12] is Trypanosoma cruzi. The experiment in a line: Antiparasitic activity against bloodstream trypomastigote stage of Trypanosoma cruzi Y infected in BALB/c mouse assessed as increase in survival rate by measuring mortality at 100 mg/kg, po qd administered for 5 days measured until 30 days. Format: functional, organism-based. The gist of the method:
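Female BALB/c mice (6 per group) were infected with 10⁴ Y strain trypomastigotes. From day 5 post-infection they received 100 mg/kg orally once daily for 5 days. Controls were vehicle (untreated infected) and benznidazole 100 mg/kg. Survival was followed for 30 days after infection in one experiment.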

For data set [13], the system named is Trypanosoma cruzi. Nature of the data set: Antiparasitic activity against bloodstream trypomastigote stage of Trypanosoma cruzi Y infected in BALB/c mouse assessed as reduction of parasitemia at 100 mg/kg, po qd administered for 5 days measured on day 12 post infection relative to vehicle-treated control. Also noted: scale not given: the % may be the effect or the level left. The format is functional. The method, boiled down:
as §2

The next data set concerns Mus musculus. Nature of the data set: Toxicity in BALB/c mouse infected with bloodstream trypomastigote stage of Trypanosoma cruzi Y assessed as body weight loss at 100 mg/kg, po qd administered for 5 days. The format is organism-based. The conditions noted are these: in vivo, 120 h.

Chain of Cruzipain (Trypanosoma cruzi) (P25779 123-467 limits assumed): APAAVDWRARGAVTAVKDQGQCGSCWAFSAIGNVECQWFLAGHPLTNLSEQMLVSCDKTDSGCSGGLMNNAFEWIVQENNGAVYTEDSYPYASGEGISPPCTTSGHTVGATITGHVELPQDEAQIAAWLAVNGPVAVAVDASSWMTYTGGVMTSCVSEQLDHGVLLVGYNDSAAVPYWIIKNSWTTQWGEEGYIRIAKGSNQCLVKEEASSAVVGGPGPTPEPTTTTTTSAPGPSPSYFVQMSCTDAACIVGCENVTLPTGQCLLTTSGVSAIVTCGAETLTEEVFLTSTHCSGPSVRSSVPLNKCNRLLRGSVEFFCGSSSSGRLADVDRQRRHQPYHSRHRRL

Regarding `C/C(=N\N=C(\N)S)c1ccc(Cl)c(Cl)c1`, the inhibition (as a rule, the relative decrease from the control value, in per cent) in data set [1] was 85%. The “Ratio CC50/IC50” value in data set [2] was found to be 1.7. In addition, the IC50 (in general, the point on the concentration scale where inhibition reaches its midpoint) in the data set with Trypanosoma cruzi [3] stood at 7.1 µM. Also, the CC50 (usually the concentration at which the toxic effect on the cells reaches its halfway point) at 72 h in data set [4] amounted to 13.4 µM.

For the molecule `C/C(=N\N=C1\SCC(=O)N1c1ccccc1)c1ccc(Cl)c(Cl)c1`, the inhibition in data set [1] was 43%. The IC50 in the data set with Trypanosoma cruzi [3] was more than 50 µM. Besides, the CC50 at 72 h in data set [4] was more than 100 µM.

In [1], `C/C(=N\N=C1\SC(c2ccccc2)C(=O)N1C)c1ccc(Cl)c(Cl)c1` (centres undefined) returned an inhibition of 29%. Also, the IC50 in the data set with Trypanosoma cruzi [3] came out at 41.5 µM. In addition, the CC50 at 72 h in [4] turned out to be 97.6 µM.

The molecule `C/C(=N\N=C1\SC(C(C)C)C(=O)N1C)c1ccc(Cl)c(Cl)c1` (centres undefined) had an inhibition in [1] of 38%. For the same molecule, in the data set on Trypanosoma cruzi [3], the IC50 was more than 50 µM. In addition, in data set [4], the CC50 at 72 h is more than 100 µM.

Consider `C/C(=N\N=C1/NC(=O)C(c2ccccc2)S1)c1ccc(Cl)c(Cl)c1` (centres undefined), for which the inhibition in data set [1] is 61%. Moreover, the IC50 in the data set on Trypanosoma cruzi [3] is more than 50 µM. For the same molecule, the CC50 at 72 h in [4] amounted to 96.9 µM.

In turn, `C/C(=N\N=C1\SC(c2ccccc2)C(=O)N1c1ccccc1)c1ccc(Cl)c(Cl)c1` (centres undefined) displayed an inhibition in data set [1] of 27%. In data set [2], the “Ratio CC50/IC50” value is 1.5. The IC50 in the data set on Trypanosoma cruzi [3] amounted to 17.7 µM. Besides, the CC50 at 72 h in data set [4] came to 27.1 µM.

Regarding `O=C(N[C@@H](Cn1ccnc1)c1ccc(-c2ccc(F)cc2)cc1F)c1ccc(-c2nnc(-c3ccccc3)o2)cc1`, the values for the Activity in the data set with Trypanosoma cruzi [5] and with Leishmania were 100% and 89%, respectively.

In data set [1], `C/C(=N\N=C1\SC(C)C(=O)N1c1ccccc1)c1ccc(Cl)c(Cl)c1` (centres undefined) returned an inhibition of 43%. Further, the outcome with Trypanosoma cruzi [6] and in the data set on Trypanosoma cruzi [9] was Active. Besides, the “Ratio IC50” value with Trypanosoma cruzi [7] and in the data set with Trypanosoma cruzi [10] was 2 throughout. In addition, in data set [2], the “Ratio CC50/IC50” value is recorded as 6. The values for the IC50 in the data set with Trypanosoma cruzi [8] and in the data set on Trypanosoma cruzi [3] were 5.9 µM and 4.2 µM, respectively. The CC50 at 72 h in data set [4] worked out at 26.1 µM.

In data set [1], `CNC(=S)N/N=C(\C)c1ccc(Cl)c(Cl)c1` showed an inhibition of 28%. Besides, in the data set with Trypanosoma cruzi [3], the IC50 stood at 11.2 µM. The CC50 at 72 h in [4] is more than 100 µM.

`CCC1S/C(=N/N=C(\C)c2ccc(Cl)c(Cl)c2)NC1=O` (centres undefined) came in with an inhibition in data set [1] of 49%. Besides, in the data set with Trypanosoma cruzi [3], the IC50 is more than 50 µM. Moreover, the CC50 at 72 h in data set [4] turned out to be 76.7 µM.

For `C/C(=N\N=C1/NC(=O)C(C(C)C)S1)c1ccc(Cl)c(Cl)c1` (centres undefined), in data set [1], the inhibition turned out to be 49%. In data set [2], the “Ratio CC50/IC50” value is listed as more than 5.9. Besides, the IC50 with Trypanosoma cruzi [3] was found to be 16.9 µM. The CC50 at 72 h in [4] was more than 100 µM.

For the molecule `O=C(Cn1ccnc1[N+](=O)[O-])NCc1ccccc1` [BENZNIDAZOLE], the Activity is recorded as more than 99% in the data set on Trypanosoma cruzi [11], more than 99% with Trypanosoma cruzi [13] and “Non-toxic” in the data set with Mus musculus. The outcome in the data set with Trypanosoma cruzi [12], in the data set on Trypanosoma cruzi [6] and in the data set with Trypanosoma cruzi [9] was Active. Besides, the “Ratio CC50/IC50” value in [2] is on record as more than 9.4. The IC50 in the data set with Trypanosoma cruzi [3] was 10.6 µM. The CC50 at 72 h in [4] is more than 100 µM.

In data set [1], `C/C(=N\NC(=S)Nc1ccccc1)c1ccc(Cl)c(Cl)c1` yielded an inhibition of 0%. In addition, the IC50 with Trypanosoma cruzi [3] is more than 50 µM. Also, the CC50 at 72 h in data set [4] was more than 100 µM.

In turn, `C/C(=N\N=C1/NC(=O)C(C)S1)c1ccc(Cl)c(Cl)c1` (centres undefined) yielded an inhibition in data set [1] of 49%. Further, the “Ratio CC50/IC50” value in [2] is given as more than 2. Besides, in the data set on Trypanosoma cruzi [3], the IC50 came out at 49.5 µM. In addition, the CC50 at 72 h in [4] was more than 100 µM.

On to `CCC1S/C(=N/N=C(\C)c2ccc(Cl)c(Cl)c2)N(C)C1=O` (centres undefined), for which the inhibition in [1] came to 20%. For the same molecule, the “Ratio CC50/IC50” value in data set [2] is more than 2. Further, in the data set with Trypanosoma cruzi [3], the IC50 worked out at 48.5 µM. In data set [4], the CC50 at 72 h was more than 100 µM.

In the case of `C/C(=N\N=C1\SCC(=O)N1C)c1ccc(Cl)c(Cl)c1`, the inhibition in [1] was found to be 0%. In addition, the IC50 in the data set with Trypanosoma cruzi [3] was more than 50 µM. Further, the CC50 at 72 h in data set [4] was more than 100 µM.

For the molecule `C/C(=N\N=C1\SC(C)C(=O)N1C)c1ccc(Cl)c(Cl)c1` (centres undefined), in data set [1], the inhibition was 32%. In addition, the IC50 in the data set on Trypanosoma cruzi [3] was more than 50 µM. Also, the CC50 at 72 h in data set [4] is more than 100 µM.

Take `C/C(=N\N=C1\SC(C(C)C)C(=O)N1c1ccccc1)c1ccc(Cl)c(Cl)c1` (centres undefined): the figures for the Activity in the data set with Trypanosoma cruzi [11], with Trypanosoma cruzi [13] and with Mus musculus were 86.7%, 97.1% and “Non-toxic”, respectively. Also, the result in the data set on Trypanosoma cruzi [12], in the data set on Trypanosoma cruzi [6] and in the data set with Trypanosoma cruzi [9] was Active. The molecule further returned an inhibition in data set [1] of 23%. Besides, the “Ratio IC50” value worked out at 6 with Trypanosoma cruzi [7] and 4 in the data set with Trypanosoma cruzi [10]. In data set [2], the “Ratio CC50/IC50” value was more than 58. In addition, the values for the half-maximal inhibitory concentration (IC50) with Trypanosoma cruzi [8] and with Trypanosoma cruzi [3] were 3.1 µM and 1.7 µM, respectively. The CC50 at 72 h in data set [4] was more than 100 µM.

Take `CN(C)c1ccc(C(=C2C=CC(=[N+](C)C)C=C2)c2ccc(N(C)C)cc2)cc1` [GENTIAN VIOLET]: in data set [4], the CC50 at 72 h came to 0.45 µM.

In data set [1], `CCC1S/C(=N/N=C(\C)c2ccc(Cl)c(Cl)c2)N(c2ccccc2)C1=O` (centres undefined) registered an inhibition of 24%. Besides, the result with Trypanosoma cruzi [6] and in the data set on Trypanosoma cruzi [9] was Active. Further, the entries for the “Ratio IC50” value with Trypanosoma cruzi [7] and in the data set on Trypanosoma cruzi [10] were 3 and 4, respectively. For the same molecule, the “Ratio CC50/IC50” value in [2] came out at 8. Moreover, the figures for the IC50 in the data set with Trypanosoma cruzi [8] and in the data set on Trypanosoma cruzi [3] were 3.2 µM and 2.9 µM, respectively. Moreover, the CC50 at 72 h in data set [4] came to 23.3 µM.

With `C/C(=N\N=C1/NC(=O)CS1)c1ccc(Cl)c(Cl)c1`, in data set [1], the inhibition stood at 54%. Besides, the IC50 in the data set with Trypanosoma cruzi [3] is more than 50 µM. For the same molecule, the CC50 at 72 h in data set [4] amounted to 76.5 µM.

As for `O=C(N[C@@H](Cn1ccnc1)c1ccc(Cl)cc1Cl)c1ccc(-c2nnc(-c3ccccc3)o2)cc1`, the Activity in the data set on Leishmania amounted to 60%.
